According to ChEMBL document CHEMBL1250547, “Synthesis and evaluation of original amidoximes as antileishmanial agents” (Bioorg Med Chem, 2010):

How the values were obtained:
[1] = Selectivity index, ratio of IC50 for human THP1 cells to IC50 for promastigotes of Leishmania donovani HOM/IN/01/2001; type: toxicity, cell-based, THP-1; conditions: read-out: Selectivity Index
THP-1 = assay: Cytotoxicity against human THP1 cells after 72 hrs by flow cytometry; type: cell-based; conditions: THP-1, 72 h
In short: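 Late log-phase THP1 monocytes in phenol red-free RPMI 1640 with 10% FCS, 2% L-glutamine, 1% penicillin-streptomycin; compound range in duplicate, DMSO final <0.5% v/v; 72 h at 37 °C, 6% CO2; propidium iodide staining, live cells counted by flow cytometry; doxorubicin, pentamidine and solvent controls; IC50 by non-linear regression, mean of three independent experiments.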

Leishmania donovani = assay: Antileishmanial activity against promastigotes of Leishmania donovani HOM/IN/01/2001 after 72 hrs by flow cytometry; type: functional, organism-based; conditions: HOM/IN/01/2001, 72 h
In short: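 GFP-transfected late log-phase promastigotes in M199 with 10% FCS and 500 µg/mL G418, seeded at about 10⁵ parasites/mL; compounds in DMSO (final <0.5% v/v) over a concentration range in duplicate; 72 h at 27 °C; growth read by green fluorescence flow cytometry; DMSO and pentamidine controls; IC50 versus control by non-linear regression of dose-response curves.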

Row | SMILES | selectivity ratio [1] | IC50 (THP-1) | IC50 (Leishmania donovani)
1 | N/C(=N\O)c1ccc(S(=O)(=O)C2=C(c3ccc(Nc4cccc(/C(N)=N/O)c4)cc3)OC(c3ccccc3)(c3ccccc3)C2)cc1 | < 1 | 48.1 µM | > 50 µM
2 | COc1cccc2c1C(=O)c1c(O)c3c(c(O)c1C2=O)C[C@@](O)(C(=O)CO)C[C@@H]3O[C@H]1C[C@H](N)[C@H](O)[C@H](C)O1 [DOXORUBICIN] | – | 0.008 µM | –
3 | CC1(Cc2ccccc2)CC(S(=O)(=O)c2ccc(/C(N)=N/O)cc2)=C(c2ccccc2)O1 (centres undefined) | 6.6 | 54.7 µM | 8.3 µM
4 | CC1(Cc2ccccc2)CC(S(=O)(=O)c2ccc(/C(N)=N/O)cc2)=C(c2ccc(/C=C/c3ccc(/C(N)=N/O)cc3)cc2)O1 (centres undefined) | 1.4 | 23.4 µM | 17.1 µM
5 | N/C(=N\O)c1ccc(C2=C(S(=O)(=O)c3ccc(Nc4cccc(/C(N)=N/O)c4)cc3)CC(c3ccccc3)(c3ccccc3)O2)cc1 | – | > 50 µM | > 50 µM
6 | CC1(Cc2ccccc2)CC(S(=O)(=O)c2ccccc2)=C(c2ccc(/C(N)=N/O)cc2)O1 (centres undefined) | 3.1 | 94.6 µM | 30.3 µM
7 | N/C(=N\O)c1ccc(/C=C/c2ccc(C3=C(S(=O)(=O)c4ccc(/C(N)=N/O)cc4)CC(c4ccccc4)(c4ccccc4)O3)cc2)cc1 | < 0.9 | 41.3 µM | > 50 µM
8 | CC1(Cc2ccccc2)CC(S(=O)(=O)c2ccc(/C=C/c3ccc(/C(N)=N/O)cc3)cc2)=C(c2ccc(/C(N)=N/O)cc2)O1 (centres undefined) | – | > 50 µM | > 50 µM
9 | N/C(=N\O)c1ccc(/C=C/c2ccc(S(=O)(=O)C3=C(c4ccc(/C(N)=N/O)cc4)OC(c4ccccc4)(c4ccccc4)C3)cc2)cc1 | > 0.2 | > 10 µM | 50 µM
10 | CC1(Cc2ccccc2)CC(S(=O)(=O)c2ccc(Nc3ccccc3/C(N)=N/O)cc2)=C(c2ccc(/C(N)=N/O)cc2)O1 (centres undefined) | 1 | 48.4 µM | 48.3 µM
11 | N/C(=N\O)c1ccc(Nc2ccc(C3=C(S(=O)(=O)c4ccc(/C(N)=N/O)cc4)CC(c4ccccc4)(c4ccccc4)O3)cc2)cc1 | < 1 | 48.9 µM | > 50 µM
12 | CC1(Cc2ccccc2)CC(S(=O)(=O)c2ccc(Nc3cccc(/C(N)=N/O)c3)cc2)=C(c2ccc(/C(N)=N/O)cc2)O1 (centres undefined) | < 1 | 46.6 µM | > 50 µM
13 | N/C(=N\O)c1ccc(Nc2ccc(S(=O)(=O)C3=C(c4ccc(/C(N)=N/O)cc4)OC(c4ccccc4)(c4ccccc4)C3)cc2)cc1 | > 1.3 | > 50 µM | 39.1 µM
14 | N/C(=N\O)c1ccc(S(=O)(=O)CC(=O)c2ccccc2)cc1 | – | > 125 µM | > 125 µM
15 | CC1(Cc2ccccc2)CC(S(=O)(=O)c2ccc(Nc3ccc(/C(N)=N/O)cc3)cc2)=C(c2ccc(/C(N)=N/O)cc2)O1 (centres undefined) | < 1 | 47.6 µM | > 50 µM
16 | CC1(Cc2ccccc2)CC(S(=O)(=O)c2ccc(/C(N)=N/O)cc2)=C(c2ccc(Nc3cccc(/C(N)=N/O)c3)cc2)O1 (centres undefined) | < 0.9 | 44 µM | > 50 µM
17 | N/C(=N\O)c1ccc(C2=C(S(=O)(=O)c3ccccc3)CC(c3ccccc3)(c3ccccc3)O2)cc1 | 1.5 | 30.6 µM | 20.6 µM
18 | N/C(=N\O)c1ccc(C2=C(S(=O)(=O)c3ccc(Nc4ccccc4/C(N)=N/O)cc3)CC(c3ccccc3)(c3ccccc3)O2)cc1 | > 1.3 | > 50 µM | 39.1 µM
19 | CC1(Cc2ccccc2)CC(S(=O)(=O)c2ccc(/C(N)=N/O)cc2)=C(c2ccc(Nc3ccccc3/C(N)=N/O)cc2)O1 (centres undefined) | 5.5 | 48.1 µM | 8.8 µM
20 | N/C(=N\O)c1ccc(S(=O)(=O)C2=C(c3ccccc3)OC(c3ccccc3)(c3ccccc3)C2)cc1 | 2.1 | 37.9 µM | 17.6 µM
21 | N=C(N)c1ccc(OCCCCCOc2ccc(C(=N)N)cc2)cc1 [PENTAMIDINE] | 2.8 | 31.2 µM | 11.2 µM
22 | CC1(Cc2ccccc2)CC(S(=O)(=O)c2ccc(/C(N)=N/O)cc2)=C(c2ccc(/C(N)=N/O)cc2)O1 (centres undefined) | 1 | 99.5 µM | 99.5 µM
23 | N/C(=N\O)c1ccc(S(=O)(=O)C2=C(c3ccc(Nc4ccccc4/C(N)=N/O)cc3)OC(c3ccccc3)(c3ccccc3)C2)cc1 | 3.6 | 47.8 µM | 13.3 µM
24 | N/C(=N\O)c1ccc(C(=O)CS(=O)(=O)c2ccc(/C(N)=N/O)cc2)cc1 | – | > 125 µM | > 125 µM
25 | N/C(=N\O)c1ccc(C(=O)CS(=O)(=O)c2ccccc2)cc1 | – | > 125 µM | > 125 µM
26 | N/C(=N\O)c1ccc(C2=C(S(=O)(=O)c3ccc(/C(N)=N/O)cc3)CC(c3ccccc3)(c3ccccc3)O2)cc1 | 1.6 | 119 µM | 74.3 µM
27 | CC1(Cc2ccccc2)CC(S(=O)(=O)c2ccc(/C(N)=N/O)cc2)=C(c2ccc(Nc3ccc(/C(N)=N/O)cc3)cc2)O1 (centres undefined) | 0.3 | 9.8 µM | 30.1 µM
